Source: ChEMBL document CHEMBL4406821, “Novel dual inhibitors targeting CDK4 and VEGFR2 synergistically suppressed cancer progression and angiogenesis” (Eur J Med Chem, 2019)
The source made the active and inactive calls. The calls are words filed in the database; no cut-off is given here.

Experiments:
SiHa [1] = experiment: Inhibition of colony formation in human SiHa cells at 80 nM incubated for 5 days by crystal violet staining based light microscopy; assay type: functional, cell-based
How it was run: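 4 × 10^3 cells per well were cultured with graded concentrations for 5 days. Cells were then fixed with 20% methanol, stained with 0.5% crystal violet and photographed by light microscopy.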

[2] = molecular target: T1, Vascular endothelial growth factor receptor 2 (Homo sapiens, UniProt P35968); conditions: HUVEC, 40 nM
[3] = Toxicity in BALB/c mouse assessed as effect on blood parameter by measuring hematocrit at 40 mg/kg, po administered once two days for 4 times by hematology analyzer; conditions: in vivo
[4] = molecular target: Serine-protein kinase ATM (Homo sapiens) (UniProt Q13315); experiment: Inhibition of recombinant human full length ATM at 1 uM using GST-cMyc-p53 as substrate incubated for 40 mins in presence of [gamma-33P]-ATP by scintillation counting method relative to control
[5] = molecular target: Ephrin type-A receptor 8 (Homo sapiens) (UniProt P29322); experiment: Inhibition of recombinant human EPhA8 (615 to 911 residues) at 1 uM using KTFCGTPEYLAPEVRREPRILSEEEQEMFRDFDYIADWC as substrate incubated for 40 mins in presence of [gamma-33P]-ATP by scintillation counting method relative to control
[6] = Toxicity in BALB/c mouse assessed as toxic effects in spleen at 40 mg/kg, po administered for 48 hrs by hematoxylin and eosin staining method; conditions: in vivo
[7] = molecular target: Tyrosine-protein kinase Blk (Homo sapiens) (UniProt P51451); experiment: Inhibition of recombinant full length human BLK at 1 uM using poly(Glu, Tyr) 4:1 as substrate incubated for 40 mins in presence of [gamma-33P]-ATP by scintillation counting method relative to control
How it was run: (§1)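 Kinase panel profiling at 1 μM performed by Eurofins KinaseProfiler; percent inhibition reported as mean of two independent experiments.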

[8] = molecular target: Serine/threonine-protein kinase haspin (Homo sapiens) (UniProt Q8TF76); experiment: Inhibition of recombinant human Haspin (471 to end residues) at 1 uM using RARTLSFAEPG as substrate incubated for 40 mins in presence of [gamma-33P]-ATP by scintillation counting method relative to control
SiHa [9] = experiment: Induction of apoptosis in human SiHa cells assessed as increase in early apoptotic cells at 20 to 40 nM incubated for 48 hrs by annexin V FITC and propidium iodide staining based flow cytometry; assay type: functional, cell-based
How it was run: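 Annexin V-FITC/PI double staining with flow-cytometric readout. MDA-MB-231, T-47D, SiHa and HeLa cells were treated with graded concentrations for 48 h. MDA-MB-231 and T-47D were grown in DMEM and SiHa in 1640 medium, each with 10% FBS and 1% penicillin/streptomycin at 37°C under 5% CO2. Early- and late-stage apoptotic fractions were scored.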

[10] = molecular target: 5'-AMP-activated protein kinase catalytic subunit alpha-1 (Homo sapiens) (UniProt Q13131); experiment: Inhibition of recombinant full length human AMPKalpha1 at 1 uM using AMARAASAAALAR as substrate incubated for 40 mins in presence of [gamma-33P]-ATP by scintillation counting method relative to control; how it was run: as §1
[11] = molecular target: Death-associated protein kinase 2 (Homo sapiens) (UniProt Q9UIK4); experiment: Inhibition of recombinant full length human DAPK2 at 1 uM using calmodulin as substrate incubated for 40 mins in presence of [gamma-33P]-ATP by scintillation counting method relative to control; how it was run: as §1
Homo sapiens = species on record: Homo sapiens; experiment: Inhibition of recombinant human full length PI3K p110alpha/p65alpha (1 to 571 residues) at 1 uM using phosphatidylinositol 4,5-bisphosphate as substrate incubated for 40 mins in presence of [gamma-33P]-ATP by scintillation counting method relative to control
[12] = test system: Hepatocyte growth factor receptor (Homo sapiens), P08581 [Y1248H]; experiment: Inhibition of recombinant human Met Y1248H mutant (974 to end residues) at 1 uM using KKKGQEEEYVFIE as substrate incubated for 40 mins in presence of [gamma-33P]-ATP by scintillation counting method relative to control
[13] = molecular target: Ephrin type-A receptor 3 (Homo sapiens) (UniProt P29320); experiment: Inhibition of recombinant human EPhA3 (578 to end residues) at 1 uM using poly(Glu, Tyr) 4:1 as substrate incubated for 40 mins in presence of [gamma-33P]-ATP by scintillation counting method relative to control
[14] = molecular target: Calcium/calmodulin-dependent protein kinase type 1G (Homo sapiens) (UniProt Q96NX5); experiment: Inhibition of recombinant full length human CAMKIgamma at 1 uM using KKLRRTLSFAEPG as substrate incubated for 40 mins in presence of [gamma-33P]-ATP by scintillation counting method relative to control; how it was run: as §1
[15] = molecular target: NUAK family SNF1-like kinase 1 (Homo sapiens) (UniProt O60285); experiment: Inhibition of recombinant human ARK5 (2 to end residues) at 1 uM using KKKVSRSGLYRSP as substrate incubated for 40 mins in presence of [gamma-33P]-ATP by scintillation counting method relative to control; how it was run: as §1
[16] = molecular target: Aurora kinase C (Homo sapiens) (UniProt Q9UQB9); experiment: Inhibition of recombinant human Aurora-C (35 to end residues) at 1 uM using AKRRRLSSLRA as substrate incubated for 40 mins in presence of [gamma-33P]-ATP by scintillation counting method relative to control; how it was run: as §1
[17] = molecular target: T1, Vascular endothelial growth factor receptor 2; experiment: Inhibition of VEGFR2 in HUVEC cells assessed as reduction in Src phosphorylation at 20 to 40 nM incubated for 48 hrs by Western blot analysis; assay type: cell-based
How it was run: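 HUVECs were maintained in 1640 medium with 10% FBS. They were treated with graded concentrations for 48 h, PBS-washed and lysed in RIPA buffer. Immunoblots were probed for total and phospho VEGFR2, STAT3, Akt, Erk1 and Src, each at 1:1000. β-actin served as loading control.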

[18] = molecular target: Ephrin type-A receptor 5 (Homo sapiens) (UniProt P54756); experiment: Inhibition of recombinant human EPhA5 (655 to 956 residues) at 1 uM using poly(Glu, Tyr) 4:1 as substrate incubated for 40 mins in presence of [gamma-33P]-ATP by scintillation counting method relative to control
[19] = molecular target: MAPK/MAK/MRK overlapping kinase (Homo sapiens) (UniProt Q9UQ07); experiment: Inhibition of recombinant human MOK (1 to 343 residues) at 1 uM using RSRSRSRSRSRSRSR as substrate incubated for 40 mins in presence of [gamma-33P]-ATP by scintillation counting method relative to control
[20] = molecular target: Activin receptor type-1-like (Homo sapiens) (UniProt P37023); experiment: Inhibition of recombinant human ALK1 (142 to end residues) at 1 uM using casein as substrate incubated for 40 mins in presence of [gamma-33P]-ATP by scintillation counting method relative to control; how it was run: as §1
Sequence of Activin receptor type-1-like (Homo sapiens) (P37023 whole entry): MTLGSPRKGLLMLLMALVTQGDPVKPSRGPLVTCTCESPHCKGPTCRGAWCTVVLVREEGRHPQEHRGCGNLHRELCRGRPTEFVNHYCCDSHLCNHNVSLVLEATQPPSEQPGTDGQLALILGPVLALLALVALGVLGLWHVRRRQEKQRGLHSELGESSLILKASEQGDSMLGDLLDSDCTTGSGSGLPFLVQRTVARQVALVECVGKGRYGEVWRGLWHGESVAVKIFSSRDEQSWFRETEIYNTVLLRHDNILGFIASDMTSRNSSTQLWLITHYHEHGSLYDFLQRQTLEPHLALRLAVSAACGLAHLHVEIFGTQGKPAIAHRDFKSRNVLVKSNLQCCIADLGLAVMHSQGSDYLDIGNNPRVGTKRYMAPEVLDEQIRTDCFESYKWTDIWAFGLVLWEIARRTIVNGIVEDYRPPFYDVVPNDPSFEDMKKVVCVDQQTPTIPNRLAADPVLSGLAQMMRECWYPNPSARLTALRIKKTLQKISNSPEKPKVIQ

T1 sequence (P35968 whole entry): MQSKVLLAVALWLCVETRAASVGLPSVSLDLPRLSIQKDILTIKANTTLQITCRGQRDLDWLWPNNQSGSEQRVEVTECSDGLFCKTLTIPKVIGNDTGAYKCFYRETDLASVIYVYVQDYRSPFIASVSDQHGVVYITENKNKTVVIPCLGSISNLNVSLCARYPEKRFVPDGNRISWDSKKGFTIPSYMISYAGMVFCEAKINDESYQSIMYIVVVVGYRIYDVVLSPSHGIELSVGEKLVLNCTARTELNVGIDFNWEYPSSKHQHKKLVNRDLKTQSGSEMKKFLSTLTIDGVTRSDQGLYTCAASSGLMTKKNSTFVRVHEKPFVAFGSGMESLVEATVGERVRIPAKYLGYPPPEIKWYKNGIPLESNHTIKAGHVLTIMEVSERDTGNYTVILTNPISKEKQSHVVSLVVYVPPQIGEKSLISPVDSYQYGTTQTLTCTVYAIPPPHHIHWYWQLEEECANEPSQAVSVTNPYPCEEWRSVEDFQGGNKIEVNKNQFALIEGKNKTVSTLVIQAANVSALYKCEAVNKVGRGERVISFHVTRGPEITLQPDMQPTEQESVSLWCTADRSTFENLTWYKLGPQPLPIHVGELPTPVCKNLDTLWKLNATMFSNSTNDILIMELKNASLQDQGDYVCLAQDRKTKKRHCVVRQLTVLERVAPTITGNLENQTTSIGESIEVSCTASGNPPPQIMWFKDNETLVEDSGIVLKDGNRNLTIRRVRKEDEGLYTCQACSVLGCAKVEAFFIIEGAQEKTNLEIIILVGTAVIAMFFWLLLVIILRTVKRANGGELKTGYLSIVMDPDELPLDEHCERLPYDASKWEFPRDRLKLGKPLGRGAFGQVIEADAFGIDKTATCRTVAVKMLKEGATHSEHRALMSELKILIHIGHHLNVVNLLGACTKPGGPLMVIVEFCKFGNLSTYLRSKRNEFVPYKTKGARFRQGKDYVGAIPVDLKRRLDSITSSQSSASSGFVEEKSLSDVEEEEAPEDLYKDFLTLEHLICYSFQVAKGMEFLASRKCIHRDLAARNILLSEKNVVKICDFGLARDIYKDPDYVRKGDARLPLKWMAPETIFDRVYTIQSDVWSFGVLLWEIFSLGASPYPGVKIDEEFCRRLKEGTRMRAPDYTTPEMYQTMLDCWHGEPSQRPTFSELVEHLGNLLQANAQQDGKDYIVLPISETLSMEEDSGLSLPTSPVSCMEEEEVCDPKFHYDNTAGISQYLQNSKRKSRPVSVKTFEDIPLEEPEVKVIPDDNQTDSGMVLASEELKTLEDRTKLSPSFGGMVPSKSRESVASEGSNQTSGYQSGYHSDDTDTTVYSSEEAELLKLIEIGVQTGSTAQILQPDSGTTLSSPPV
Sequence of Death-associated protein kinase 2 (Homo sapiens) (Q9UIK4 whole entry, looked up, the tested form may be a part): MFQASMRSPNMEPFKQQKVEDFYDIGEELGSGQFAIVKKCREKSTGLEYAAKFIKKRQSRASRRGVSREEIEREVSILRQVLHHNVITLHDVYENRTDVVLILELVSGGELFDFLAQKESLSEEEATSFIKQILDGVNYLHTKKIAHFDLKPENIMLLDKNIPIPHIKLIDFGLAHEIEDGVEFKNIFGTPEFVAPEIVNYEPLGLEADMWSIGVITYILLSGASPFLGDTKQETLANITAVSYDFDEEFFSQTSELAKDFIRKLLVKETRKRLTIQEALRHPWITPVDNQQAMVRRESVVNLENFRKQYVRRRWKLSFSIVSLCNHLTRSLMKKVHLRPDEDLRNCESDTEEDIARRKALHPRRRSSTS
Sequence of Serine/threonine-protein kinase haspin (Homo sapiens) (Q8TF76 whole entry): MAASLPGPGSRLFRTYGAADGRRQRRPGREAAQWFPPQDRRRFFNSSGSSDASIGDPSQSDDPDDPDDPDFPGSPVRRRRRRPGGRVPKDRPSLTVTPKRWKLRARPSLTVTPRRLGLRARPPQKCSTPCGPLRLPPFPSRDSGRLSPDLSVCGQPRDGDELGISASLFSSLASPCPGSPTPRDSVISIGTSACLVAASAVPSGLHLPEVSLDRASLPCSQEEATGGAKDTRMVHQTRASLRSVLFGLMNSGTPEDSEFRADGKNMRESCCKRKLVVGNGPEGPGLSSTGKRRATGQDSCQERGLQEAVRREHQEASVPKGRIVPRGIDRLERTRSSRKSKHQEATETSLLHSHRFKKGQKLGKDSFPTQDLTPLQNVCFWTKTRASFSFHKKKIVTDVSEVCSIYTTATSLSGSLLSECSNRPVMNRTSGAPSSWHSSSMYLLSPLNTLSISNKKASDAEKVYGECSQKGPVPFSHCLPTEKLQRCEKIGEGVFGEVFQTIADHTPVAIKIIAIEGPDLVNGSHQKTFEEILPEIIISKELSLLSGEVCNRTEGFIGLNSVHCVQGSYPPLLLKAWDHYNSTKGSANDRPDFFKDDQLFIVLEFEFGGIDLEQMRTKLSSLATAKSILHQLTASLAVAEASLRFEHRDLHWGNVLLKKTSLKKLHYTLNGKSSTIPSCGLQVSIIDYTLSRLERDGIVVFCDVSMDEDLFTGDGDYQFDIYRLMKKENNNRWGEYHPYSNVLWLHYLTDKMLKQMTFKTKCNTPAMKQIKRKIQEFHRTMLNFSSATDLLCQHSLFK
Sequence of Calcium/calmodulin-dependent protein kinase type 1G (Homo sapiens) (Q96NX5 whole entry): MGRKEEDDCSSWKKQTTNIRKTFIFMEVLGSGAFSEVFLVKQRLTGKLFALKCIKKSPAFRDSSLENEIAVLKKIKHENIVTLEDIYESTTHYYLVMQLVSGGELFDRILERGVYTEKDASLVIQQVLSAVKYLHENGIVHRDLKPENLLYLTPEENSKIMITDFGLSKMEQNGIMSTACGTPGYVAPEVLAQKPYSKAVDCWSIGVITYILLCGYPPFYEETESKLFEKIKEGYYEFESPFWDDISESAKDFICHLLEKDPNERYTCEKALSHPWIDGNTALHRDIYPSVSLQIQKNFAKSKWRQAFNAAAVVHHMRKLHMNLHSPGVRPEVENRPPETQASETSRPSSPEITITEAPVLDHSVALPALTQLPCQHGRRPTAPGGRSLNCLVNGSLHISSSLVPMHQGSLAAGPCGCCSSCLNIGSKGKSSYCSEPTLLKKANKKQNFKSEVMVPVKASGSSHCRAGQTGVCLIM
Sequence of MAPK/MAK/MRK overlapping kinase (Homo sapiens) (Q9UQ07 whole entry, the tested form may be a part): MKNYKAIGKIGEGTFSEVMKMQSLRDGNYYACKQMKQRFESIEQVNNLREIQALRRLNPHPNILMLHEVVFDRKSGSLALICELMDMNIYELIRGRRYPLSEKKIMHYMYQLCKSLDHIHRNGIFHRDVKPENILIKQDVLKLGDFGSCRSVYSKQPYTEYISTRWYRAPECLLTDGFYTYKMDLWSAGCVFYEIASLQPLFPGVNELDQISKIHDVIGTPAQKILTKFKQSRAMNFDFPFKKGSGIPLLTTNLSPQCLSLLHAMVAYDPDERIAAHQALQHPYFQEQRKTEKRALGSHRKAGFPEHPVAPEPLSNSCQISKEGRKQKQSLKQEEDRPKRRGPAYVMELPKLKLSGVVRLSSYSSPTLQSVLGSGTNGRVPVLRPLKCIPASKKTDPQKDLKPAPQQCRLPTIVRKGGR
Sequence of 5'-AMP-activated protein kinase catalytic subunit alpha-1 (Homo sapiens) (Q13131 whole entry, looked up): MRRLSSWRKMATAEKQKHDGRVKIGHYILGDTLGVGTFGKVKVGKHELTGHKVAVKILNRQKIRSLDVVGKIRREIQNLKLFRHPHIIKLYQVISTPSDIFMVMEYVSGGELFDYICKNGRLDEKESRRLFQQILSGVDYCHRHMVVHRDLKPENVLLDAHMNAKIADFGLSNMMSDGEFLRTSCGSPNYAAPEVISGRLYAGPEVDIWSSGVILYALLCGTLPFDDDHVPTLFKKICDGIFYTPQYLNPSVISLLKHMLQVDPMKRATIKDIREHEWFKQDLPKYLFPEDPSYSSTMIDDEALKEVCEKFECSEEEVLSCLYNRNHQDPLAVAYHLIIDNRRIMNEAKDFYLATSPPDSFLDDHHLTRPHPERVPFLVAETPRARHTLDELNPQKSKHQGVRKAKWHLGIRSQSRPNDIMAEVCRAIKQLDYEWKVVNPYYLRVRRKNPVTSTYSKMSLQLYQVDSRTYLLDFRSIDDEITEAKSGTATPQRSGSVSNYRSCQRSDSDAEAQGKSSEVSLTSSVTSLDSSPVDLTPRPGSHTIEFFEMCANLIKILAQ
Sequence of Aurora kinase C (Homo sapiens) (Q9UQB9 whole entry): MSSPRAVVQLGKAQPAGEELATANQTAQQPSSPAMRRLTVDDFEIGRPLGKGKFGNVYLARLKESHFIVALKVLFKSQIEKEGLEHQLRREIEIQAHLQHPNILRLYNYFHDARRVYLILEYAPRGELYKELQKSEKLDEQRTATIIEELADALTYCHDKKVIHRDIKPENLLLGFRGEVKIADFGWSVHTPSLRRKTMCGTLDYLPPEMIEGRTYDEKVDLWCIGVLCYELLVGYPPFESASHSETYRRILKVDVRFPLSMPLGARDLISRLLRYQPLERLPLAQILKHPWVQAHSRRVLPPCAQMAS

Structure (SMILES): COc1cc2nccc(Oc3ccc(NC(=O)C4(C(=O)Nc5ccc(F)cc5)CC4)cc3)c2cc1OC [CABOZANTINIB]
- inhibition (SiHa [1]): Active
- inhibition [2]: Active

Structure (SMILES): Cc1ccc(NC(=O)C2(C(=O)Nc3ccc(Nc4ncc(F)c(-c5cc(F)c6nc(C)n(C(C)C)c6c5)n4)cc3)CC2)cc1
- Activity [3]: Non-Toxic
- inhibition [4]: 2%
- inhibition [5]: 15%
- Activity [6]: Non-Toxic
- inhibition [7]: 39%
- inhibition [8]: 22%
- Activity (SiHa [9]): Active
- inhibition [10]: 40%
- inhibition [11]: 10%
- inhibition (Homo sapiens): 6%
- inhibition [12]: 40%
- inhibition [13]: 23%
- inhibition [14]: 5%
- inhibition [15]: 69%
- inhibition [16]: 9%
- inhibition [17]: Active
- inhibition [18]: 33%
- inhibition [19]: 25%
- inhibition [20]: 58%
